What was measured:
[1] = biological target: Serotonin 2 (5-HT2) receptor (Rattus norvegicus, UniProt P30994+P08909+P14842); test: Displacement of [3H]ketanserin from 5-hydroxytryptamine 2 receptor in rat cortical membranes; type: cell membranes, Membrane
Summary of the method: (§1)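 Radioligand displacement from rat brain membranes: 3H-ketanserin on cortical membranes (5-HT2), 3H-prazosin on whole brain membranes (alpha1), 3H-spiperone on striatal membranes (D2). Two full concentration-effect curves per compound, each with five test drug concentrations in triplicate spanning three decades. IC50 estimated from curves on a log-concentration scale. Outliers beyond 3 times the sd-ratio were discarded after extra determinations.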

[2] = biological target: T1, Adrenergic receptor alpha-1 (Rattus norvegicus, UniProt P15823+P23944+P43140); test: Displacement of [3H]prazosin from alpha-1 adrenoceptors in whole rat brain membranes; type: cell membranes; summary of the method: as §1
T1 sequence (P15823 whole entry): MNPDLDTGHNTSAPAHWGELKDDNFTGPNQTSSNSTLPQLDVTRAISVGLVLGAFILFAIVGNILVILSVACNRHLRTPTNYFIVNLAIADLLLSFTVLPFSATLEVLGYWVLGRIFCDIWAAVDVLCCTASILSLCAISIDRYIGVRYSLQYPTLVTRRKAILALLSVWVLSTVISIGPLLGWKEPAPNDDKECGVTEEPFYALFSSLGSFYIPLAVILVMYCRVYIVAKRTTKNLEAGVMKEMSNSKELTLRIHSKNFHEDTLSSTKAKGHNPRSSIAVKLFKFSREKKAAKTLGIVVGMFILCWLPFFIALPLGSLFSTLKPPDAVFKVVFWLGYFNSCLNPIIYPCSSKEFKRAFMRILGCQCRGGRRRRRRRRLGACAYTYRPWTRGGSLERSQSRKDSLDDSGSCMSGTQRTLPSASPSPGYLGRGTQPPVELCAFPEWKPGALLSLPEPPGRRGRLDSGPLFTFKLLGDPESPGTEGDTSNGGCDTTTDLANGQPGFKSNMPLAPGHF
T1 sequence (P23944 whole entry): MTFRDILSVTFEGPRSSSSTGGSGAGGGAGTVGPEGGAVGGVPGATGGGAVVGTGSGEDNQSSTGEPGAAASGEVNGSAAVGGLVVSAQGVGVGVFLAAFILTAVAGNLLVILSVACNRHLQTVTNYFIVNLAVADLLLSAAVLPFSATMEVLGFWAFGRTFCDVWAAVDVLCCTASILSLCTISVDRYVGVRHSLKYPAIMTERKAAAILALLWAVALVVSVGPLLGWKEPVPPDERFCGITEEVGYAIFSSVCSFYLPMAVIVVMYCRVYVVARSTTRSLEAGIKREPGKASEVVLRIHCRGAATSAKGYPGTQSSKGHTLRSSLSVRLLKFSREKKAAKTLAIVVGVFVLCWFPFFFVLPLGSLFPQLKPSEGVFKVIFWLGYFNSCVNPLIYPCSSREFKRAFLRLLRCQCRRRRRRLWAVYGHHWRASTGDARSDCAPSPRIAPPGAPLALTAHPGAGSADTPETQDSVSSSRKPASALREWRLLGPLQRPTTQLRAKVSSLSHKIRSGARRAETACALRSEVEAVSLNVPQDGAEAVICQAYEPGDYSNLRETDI
T1 sequence (P43140 whole entry): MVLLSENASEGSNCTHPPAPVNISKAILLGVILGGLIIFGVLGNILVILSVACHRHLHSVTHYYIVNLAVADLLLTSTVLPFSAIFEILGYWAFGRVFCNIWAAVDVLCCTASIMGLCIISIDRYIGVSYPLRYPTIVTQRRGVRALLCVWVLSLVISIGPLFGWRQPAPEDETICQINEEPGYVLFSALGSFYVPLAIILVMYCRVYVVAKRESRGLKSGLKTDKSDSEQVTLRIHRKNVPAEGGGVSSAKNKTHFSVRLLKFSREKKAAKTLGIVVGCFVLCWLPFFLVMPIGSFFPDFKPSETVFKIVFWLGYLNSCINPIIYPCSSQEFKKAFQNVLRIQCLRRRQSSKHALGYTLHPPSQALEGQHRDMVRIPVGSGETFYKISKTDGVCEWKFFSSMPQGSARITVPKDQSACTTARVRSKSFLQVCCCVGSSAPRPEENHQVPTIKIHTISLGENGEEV

D(2) dopamine receptor = D(2) dopamine receptor (Rattus norvegicus, UniProt P61169); test: Displacement of [3H]spiperone from dopamine D2 receptors in rat striatal membranes; type: cell membranes, Membrane; summary of the method: as §1
Sequence of D(2) dopamine receptor (P61169 whole entry): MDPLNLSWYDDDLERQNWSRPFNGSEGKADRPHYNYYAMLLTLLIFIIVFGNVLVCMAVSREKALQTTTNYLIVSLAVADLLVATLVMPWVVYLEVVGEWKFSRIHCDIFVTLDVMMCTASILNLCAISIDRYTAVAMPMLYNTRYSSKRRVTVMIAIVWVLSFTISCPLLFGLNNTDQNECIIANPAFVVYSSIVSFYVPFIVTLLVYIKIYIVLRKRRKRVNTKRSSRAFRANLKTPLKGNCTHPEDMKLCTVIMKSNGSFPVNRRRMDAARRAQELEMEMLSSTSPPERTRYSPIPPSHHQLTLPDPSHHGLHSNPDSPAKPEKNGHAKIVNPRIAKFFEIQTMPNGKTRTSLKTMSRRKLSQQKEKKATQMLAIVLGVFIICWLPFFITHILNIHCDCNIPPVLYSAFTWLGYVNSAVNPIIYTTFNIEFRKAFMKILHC

Rattus norvegicus = organism: Rattus norvegicus; test: Inhibition of quipazine-induced head twitches in rats after 2 hrs of pretreatment; type: functional
Summary of the method: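 Test drug was given sc or po to rats 2 or 24 h before quipazine (15 µmol/kg, sc). Head twitches were counted 30-40 min after quipazine, at least four animals per dose. Counts were expressed as percent of a quipazine-only control group.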

[3] = Rattus norvegicus, read-out: ED50

SMILES | IC50 [1] [nM] | IC50 [2] [nM] | IC50 (D(2) dopamine receptor) [nM] | ED50 (Rattus norvegicus) [µM/kg] | ED50 (Rattus norvegicus; [3]) [µmol/kg]
Cl.Cl.OCCN1CCN(C2CC(c3ccc(F)cc3)c3cc(Cl)ccc32)CC1 (single isomer, unassigned; (-)) | 11 | 210 | 370 | 0.86 | –
O=C(O)/C=C\C(=O)O.O=C(O)/C=C\C(=O)O.Oc1nc2ccccc2n1CCN1CCN(C2CC(c3ccc(F)cc3)c3cc(Cl)ccc32)CC1 (stereo not drawn) | 5.6 | 66 | 110 | – | 0.21
OCCN1CCN(C2CC(c3ccc(F)cc3)c3ccc(Cl)cc32)CC1 (stereo not drawn) | 2.6 | 26 | 20 | – | 0.039
O=C(O)/C=C\C(=O)O.O=C(O)/C=C\C(=O)O.O=C1N(CCN2CCN(C3CC(c4ccc(F)cc4)c4cc(Cl)ccc43)CC2)CCN1c1ccccc1 (stereo not drawn) | 44 | 310 | – | – | > 6.7
CSc1ccc2c(c1)C(c1ccc(F)cc1)CC2N1CCN(CCN2CCN(C(C)C)C2=O)CC1 (stereo not drawn) | 4 | 250 | – | – | > 3.4
Cl.Cl.OCCN1CCN(C2CC(c3ccc(F)cc3)c3cc(F)ccc32)CC1 (single isomer, unassigned; (+)) | 12 | 72 | 330 | 0.33 | –
Cl.Cl.OCCN1CCN(C2CC(c3ccc(F)cc3)c3cc(F)ccc32)CC1 (stereo in doubt; (-)-13) | 500 | 1100 | 22000 | >2.8 | –
O=C(O)/C=C\C(=O)O.O=C(O)/C=C\C(=O)O.O=c1[nH]c2ccccc2c(=O)n1CCN1CCN(C2CC(c3ccc(F)cc3)c3cc(Cl)ccc32)CC1 (stereo not drawn) | 3.8 | 78 | 93 | – | > 3.3
Cc1ccc2c(c1)C(c1ccc(F)cc1)CC2N1CCN(CCO)CC1.O=C(O)/C=C\C(=O)O.O=C(O)/C=C\C(=O)O (stereo not drawn) | 12 | 270 | 1100 | – | > 2.1
Cc1nc2sccn2c(=O)c1CCN1CCN(C2CC(c3ccc(F)cc3)c3cc(Cl)ccc32)CC1.O=C(O)/C=C\C(=O)O.O=C(O)/C=C\C(=O)O (stereo not drawn) | 19 | 24 | 65 | – | 1.9
O=C(O)/C=C\C(=O)O.O=C(O)/C=C\C(=O)O.O=C1NCCCN1CCN1CCN(C2CC(c3ccc(F)cc3)c3cc(F)ccc32)CC1 (single isomer, unassigned; (-)) | 57 | – | 4000 | – | –
O=C(O)/C=C\C(=O)O.O=C(O)/C=C\C(=O)O.O=C1NCCN1CCCN1CCN(C2CC(c3ccc(F)cc3)c3cc(Cl)ccc32)CC1 (stereo not drawn) | 10 | 73 | 160 | – | 0.91
Cl.Cl.Fc1ccc(C2CC(N3CCN(CCN4CCCNC4=S)CC3)c3ccc(Cl)cc32)cc1 (stereo in doubt; (+)-39) | 21 | 350 | 490 | – | –
Cl.Cl.OCCN1CCN(C2CC(c3ccc(F)cc3)c3cc(Cl)ccc32)CC1 (stereo in doubt; 10) | 25 | 230 | – | 0.23 | –
OCCN1CCN(C2CC(c3ccc(F)cc3)c3cc(F)ccc32)CC1 (stereo not drawn) | 21 | 150 | 1100 | 0.35 | –
Cl.Cl.O=C1OCCN1CCN1CCN(C2CC(c3ccc(F)cc3)c3cc(Cl)ccc32)CC1 (stereo not drawn) | 23 | 140 | 550 | – | 2
Cc1ccc(C2CC(N3CCN(CCN4CCN(C(C)C)C4=O)CC3)c3ccc(Cl)cc32)cc1.O=C(O)/C=C\C(=O)O (stereo not drawn) | 11 | 60 | – | – | > 3.5

SMILES | IC50 [1] [nM] | IC50 [2] [nM] | IC50 (D(2) dopamine receptor) [nM] | ED50 (Rattus norvegicus) [µM/kg] | ED50 (Rattus norvegicus; [3]) [µmol/kg]
CC(C)N1CCN(CCN2CCN(C3CC(c4ccc(F)cc4)c4cc(Br)ccc43)CC2)C1=O.O=C(O)/C=C\C(=O)O.O=C(O)/C=C\C(=O)O (stereo not drawn) | 6.4 | 270 | – | – | 0.098
CC(C)N1CCN(CCN2CCN(C3CC(c4ccccc4)c4cc(Cl)ccc43)CC2)C1=O.O=C(O)/C=C\C(=O)O.O=C(O)/C=C\C(=O)O (stereo not drawn) | 9.9 | 510 | – | – | 1
OCCN1CCN(C2CC(c3ccc(F)cc3)c3c(Cl)cccc32)CC1 (stereo not drawn) | 40 | 30 | 220 | – | 0.82
CC(C)N1CCN(CCN2CCN(C3CC(c4ccc(Cl)cc4)c4cc(Cl)ccc43)CC2)C1=O.O=C(O)/C=C\C(=O)O (stereo not drawn) | 15 | 180 | – | – | 2.9
CN1CCN(CCN2CCN(C3CC(c4ccc(F)cc4)c4cc(Cl)ccc43)CC2)C1=O.O=C(O)/C=C\C(=O)O (stereo not drawn) | 2.8 | 600 | – | – | 0.093
Fc1ccc(C2CC(N3CCN(CCN4CCCN=C4S)CC3)c3ccc(F)cc32)cc1.O=C(O)/C=C\C(=O)O.O=C(O)/C=C\C(=O)O (stereo not drawn) | 1.7 | 110 | 220 | – | 0.039
Cl.Cl.Fc1ccc(C2CC(N3CCN(CCN4CCCNC4=S)CC3)c3ccc(F)cc32)cc1 (racemic) | 42 | – | 2900 | – | –
CCN1CCN(CCN2CCN(C3CC(c4ccc(F)cc4)c4cc(Cl)ccc43)CC2)C1=O.O=C(O)/C=C\C(=O)O.O=C(O)/C=C\C(=O)O (stereo not drawn) | 2.6 | 240 | – | – | 0.042
O=C1NCCN1CCN1CCN(C2CC(c3ccc(F)cc3)c3cc(Cl)ccc32)CC1 (stereo not drawn) | 2.9 | 200 | – | – | 0.34
CC(C)N1CCN(CCN2CCN(C3CC(c4cccc(F)c4)c4cc(Cl)ccc43)CC2)C1=O.O=C(O)/C=C\C(=O)O (stereo not drawn) | 26 | 970 | – | – | –
O=C(O)/C=C\C(=O)O.O=C(O)/C=C\C(=O)O.O=C1N(CCO)CCN1CCN1CCN(C2CC(c3ccc(F)cc3)c3cc(Cl)ccc32)CC1 (stereo not drawn) | 6.1 | 710 | – | – | 1.1
O=C(O)/C=C\C(=O)O.O=C(O)/C=C\C(=O)O.OCCN1CCN(C2CC(c3ccc(F)cc3)c3cc(C(F)(F)F)ccc32)CC1 (stereo not drawn) | 8.9 | 380 | – | – | 1
O=C(O)/C=C\C(=O)O.O=C(O)/C=C\C(=O)O.O=C1NCCCN1CCN1CCN(C2CC(c3ccc(F)cc3)c3cc(Cl)ccc32)CC1 (stereo in doubt; (+)-41) | 120 | – | 1700 | – | –
CC(C)N1CCN(CCN2CCN(C3CC(c4ccccc4F)c4cc(Cl)ccc43)CC2)C1=O.O=C(O)/C=C\C(=O)O.O=C(O)/C=C\C(=O)O (stereo not drawn) | 3.5 | 670 | – | – | 2.1
CC(C)N1CCN(CCN2CCN(C3CC(c4ccc(F)cc4)c4cc(C(F)(F)F)ccc43)CC2)C1=O.O=C(O)/C=C\C(=O)O.O=C(O)/C=C\C(=O)O (stereo not drawn) | 3.7 | 370 | – | – | 0.13
CC(C)N1CCN(CCN2CCN(C3CC(c4ccc(F)cc4)c4cc(Cl)ccc43)CC2)C1=O.O=C(O)/C=C\C(=O)O.O=C(O)/C=C\C(=O)O (stereo in doubt; 20) | 3.9 | 260 | – | 0.06 | –

From ChEMBL document CHEMBL1126803, “Stereospecific and selective 5-HT2 antagonism in a series of 5-substituted trans-1-piperazino-3-phenylindans” (J Med Chem, 1993)
